Experimental data reported in ChEMBL document CHEMBL1143356, “Synthesis and characterization of a peripherally restricted CB1 cannabinoid antagonist, URB447, that reduces feeding and body-weight gain in mice” (Bioorg Med Chem Lett, 2009).
pEC50, pIC50: −log10 of the molar value. The source made the active and inactive calls. No cut-off for these calls is given here.

How the values were obtained:
Cannabinoid receptor 1 [1] = molecular target: T1, Cannabinoid receptor 1 (Rattus norvegicus, UniProt P20272); assay: Displacement of [3H]WIN-55212-2 from CB1 receptor in rat cerebellar membrane by liquid scintillation counting; assay type: cell membranes, Cerebellum
Cannabinoid receptor 2 = Cannabinoid receptor 2 (Homo sapiens, UniProt P34972); assay: Displacement of [3H]WIN-55212-2 from human CB2 receptor expressed in CHO-K1 cells by liquid scintillation counting; assay type: cell-based
Mus musculus [2] = assay: Antianalgesic activity in Swiss mouse assessed as inhibition of (R)-methanandamide-induced analgesic effect at 2 mg/kg, ip administered 30 mins before (R)-methanandamide challenge measured for 45 mins by formalin planter test; assay type: functional, organism-based; parameters: dose 2 mg/kg
Outline: (§1)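 Formalin test in mice. Inject 10 μL of 5% formaldehyde (vehicle: saline/5% PEG-400/5% Tween-80) into the plantar paw, with (R)-methanandamide dissolved in the formalin. Give the antagonist i.p. 30 min before formalin. A blinded observer scores paw licking and biting for 45 min (phase I 0-15 min, phase II 15-45 min).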

Mus musculus [3] = assay: Inhibition of WIN-55212-2-induced hypothermia in Swiss mouse assessed as change in body temperature at 2 mg/kg ip administered 30 mins before WIN-55212-2 challenge; assay type: functional, organism-based; parameters: dose 2 mg/kg
Outline: (§2)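 Mice dosed i.p. Rectal temperature taken with a digital probe and reported as change from baseline.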

Mus musculus [4] = assay: Inhibition of WIN-55212-2-induced catalepsy in Swiss mouse at 5 mg/kg ip administered 30 mins before WIN-55212-2 challenge measured after 30 mins by ring catalepsy test; assay type: functional, organism-based; parameters: dose 5 mg/kg
Outline: (§3)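 Mice dosed i.p. Ring test scored by a blinded observer as total time cataleptic during a 3-min observation.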

Mus musculus [5] = assay: Antiobesity activity in ob/ob mouse assessed as reduction of food intake at 20 mg/kg, ip once daily for 2 weeks; assay type: functional, organism-based; parameters: dose 20 mg/kg
Cannabinoid receptor 1 [6] = molecular target: T1, Cannabinoid receptor 1; assay: Antagonist activity at CB1 receptor in rat cerebellar membrane assessed as inhibition of WIN-55212-2-induced [35S]GTPgammaS binding by liquid scintillation counting; assay type: functional, cell membranes, Cerebellum
Outline: (§4)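 Rat cerebellar membranes (20 μg) from freshly dissected cerebella. Incubate 90 min at 30 °C with 0.05 nM [35S]GTPγS and graded compound concentrations, in 20 mM Tris pH 7.4 with 5 mM MgCl2, 0.1 M NaCl, 30 μM GDP, adenosine deaminase, 0.02% BSA and PMSF. Run ± 10 μM WIN-55212-2. Stop by centrifugation at 4 °C, wash the pellet, and count by liquid scintillation.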

[7] = molecular target: Cannabinoid receptor 1 (Rattus norvegicus) (UniProt P20272); assay: Antagonist activity at CB1 receptor in rat cerebellar membrane by [35S]GTPgammaS binding assay; assay type: functional, cell membranes; conditions: Cerebellum; outline: as §4
[8] = molecular target: Cannabinoid receptor 2 (Mus musculus) (UniProt P47936); assay: Agonist activity at mouse CB2 receptor expressed in HEK293 cells assessed as inhibition of isoproterenol-induced cAMP accumulation at 1 uM by radioimmunoassay; assay type: functional, cell-based
Outline: (§5)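 Stably transfected HEK cells carrying mouse CB2. Rinse in HEPES buffer (15 min), preincubate with IBMX 10 mM (15 min), then incubate with IBMX ± isoproterenol 10 μM (15 min), all at 37 °C in a shaking bath. Cannabinoid is present in both the preincubation and the incubation.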

Mus musculus [9] = assay: Anorexic activity in Swiss mouse assessed as reduction of food intake at 5 mg/kg, ip administered 30 mins before dark onset after 24 hrs; assay type: functional, organism-based; parameters: dose 5 mg/kg
Outline: (§6)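 Male Swiss mice (20-25 g) housed singly in automated feeding cages after 4 days of habituation. Dose i.p. in saline/10% PEG-400/10% Tween-80 before dark onset. Weight of food removed is logged continuously and expressed as food per kg body weight.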

Mus musculus [10] = assay: Anorexic activity in Swiss mouse assessed as reduction of food intake at 20 mg/kg, ip administered 30 mins before dark onset after 24 hrs; assay type: functional, organism-based; parameters: dose 20 mg/kg; outline: as §6
Mus musculus [11] = assay: Effect on motor activity in Swiss mouse assessed as number of light beam interruptions projecting across each cage at 20 mg/kg, ip; assay type: functional, organism-based; parameters: dose 20 mg/kg
Outline: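 Male Swiss mice in the automated cages, dosed i.p. in saline/PEG-400/Tween-80 vehicle. Activity is counted as light-beam interruptions, recorded at the same time as feeding.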

[12] = Plasma concentration in Swiss mouse at 20 mg/kg, ip after 30 mins; assay type: ADME, organism-based; parameters: dose 20 mg/kg, route intraperitoneal; conditions: read-out: Cmax
Outline: (§7)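 Mice dosed i.p. Blood and snap-frozen tissue are extracted in CH3OH:CHCl3:H2O and analysed by LC/MS on a cyano column with a water/methanol gradient containing acetic acid and ammonium acetate, at 0.4 mL/min.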

[13] = Drug level in Swiss mouse white adipose tissue at 20 mg/kg, ip after 15 mins; assay type: ADME, organism-based; parameters: dose 20 mg/kg, route intraperitoneal; conditions: in vivo, 0.25 h; outline: as §7
Mus musculus [14] = assay: Antianalgesic activity in Swiss mouse assessed as inhibition of (R)-methanandamide-induced analgesic effect at 20 mg/kg, ip administered 30 mins before (R)-methanandamide challenge measured for 45 mins by formalin planter test; assay type: functional, organism-based; parameters: dose 20 mg/kg; outline: as §1
Mus musculus [15] = assay: Inhibition of WIN-55212-2-induced hypothermia in Swiss mouse assessed as change in body temperature at 20 mg/kg ip administered 30 mins before WIN-55212-2 challenge; assay type: functional, organism-based; parameters: dose 20 mg/kg; outline: as §2
Mus musculus [16] = assay: Inhibition of WIN-55212-2-induced catalepsy in Swiss mouse at 20 mg/kg ip administered 30 mins before WIN-55212-2 challenge measured after 30 mins by ring catalepsy test; assay type: functional, organism-based; parameters: dose 20 mg/kg; outline: as §3
Mus musculus [17] = assay: Antiobesity activity in ob/ob mouse assessed as reduction of body weight gain at 20 mg/kg, ip once daily for 2 weeks; assay type: functional, organism-based; parameters: dose 20 mg/kg
[18] = Lipophilicity, log P of the compound; assay type: physicochemical; conditions: octanol/water
[19] = molecular target: Cannabinoid receptor 2 (Mus musculus) (UniProt P47936); assay: Agonist activity at mouse CB2 receptor expressed in HEK293 cells assessed as cAMP accumulation at 1 uM by radioimmunoassay; assay type: functional, cell-based; outline: as §5

Sequence of Cannabinoid receptor 2 (P34972 whole entry): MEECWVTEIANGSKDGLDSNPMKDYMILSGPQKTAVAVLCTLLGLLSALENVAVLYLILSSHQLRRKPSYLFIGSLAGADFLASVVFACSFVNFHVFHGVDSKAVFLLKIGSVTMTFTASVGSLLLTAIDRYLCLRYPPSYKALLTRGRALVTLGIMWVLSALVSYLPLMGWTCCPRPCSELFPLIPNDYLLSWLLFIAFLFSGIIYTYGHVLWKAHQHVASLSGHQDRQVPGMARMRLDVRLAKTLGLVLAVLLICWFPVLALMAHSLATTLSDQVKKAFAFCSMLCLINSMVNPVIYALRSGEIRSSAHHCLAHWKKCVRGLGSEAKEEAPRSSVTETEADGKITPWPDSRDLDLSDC
T1 sequence (P20272 whole entry): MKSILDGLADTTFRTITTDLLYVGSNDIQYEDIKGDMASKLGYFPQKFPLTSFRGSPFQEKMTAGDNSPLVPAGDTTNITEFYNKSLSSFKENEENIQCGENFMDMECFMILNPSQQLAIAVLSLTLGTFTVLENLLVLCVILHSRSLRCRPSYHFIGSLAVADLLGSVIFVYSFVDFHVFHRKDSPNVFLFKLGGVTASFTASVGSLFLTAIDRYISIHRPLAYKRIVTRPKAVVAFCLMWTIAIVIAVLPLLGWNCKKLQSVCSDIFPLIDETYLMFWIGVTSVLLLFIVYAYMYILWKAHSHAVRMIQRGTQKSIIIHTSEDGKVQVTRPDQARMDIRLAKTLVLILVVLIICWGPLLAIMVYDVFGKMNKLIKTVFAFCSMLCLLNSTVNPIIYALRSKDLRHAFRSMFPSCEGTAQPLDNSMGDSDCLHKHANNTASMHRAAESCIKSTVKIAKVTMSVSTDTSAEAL
Sequence of Cannabinoid receptor 2 (Mus musculus) (P47936 whole entry): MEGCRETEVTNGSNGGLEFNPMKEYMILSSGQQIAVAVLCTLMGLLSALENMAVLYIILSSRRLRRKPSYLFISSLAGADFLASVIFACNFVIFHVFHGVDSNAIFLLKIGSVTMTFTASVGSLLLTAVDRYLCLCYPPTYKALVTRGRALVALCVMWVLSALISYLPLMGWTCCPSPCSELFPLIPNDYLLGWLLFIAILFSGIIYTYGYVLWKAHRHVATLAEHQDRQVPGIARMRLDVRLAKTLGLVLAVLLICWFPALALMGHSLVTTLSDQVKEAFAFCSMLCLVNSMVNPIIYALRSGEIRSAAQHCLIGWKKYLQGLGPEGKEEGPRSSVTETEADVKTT
Sequence of Cannabinoid receptor 1 (Rattus norvegicus) (P20272 whole entry): as the sequence (P20272 whole entry) above

Structure (SMILES): Cc1c(C(=O)NN2CCCCC2)cc(-c2ccccc2)n1Cc1ccc(Cl)cc1
- pIC50 (Cannabinoid receptor 1 [1]): < 6.00
- pIC50 (Cannabinoid receptor 2): < 6.00

Structure (SMILES): Cc1[nH]c(-c2ccccc2)c(N)c1C(=O)c1ccccc1
- pIC50 (Cannabinoid receptor 1 [1]): < 6.00
- pIC50 (Cannabinoid receptor 2): < 6.00

Structure (SMILES): Cc1c(C(=O)NN2CCCCC2)nn(-c2ccc(Cl)cc2Cl)c1-c1ccc(Cl)cc1
- Activity (Mus musculus [2]): Active
- Activity (Mus musculus [3]): Active
- Activity (Mus musculus [4]): Active
- Activity (Mus musculus [5]): Active

Structure (SMILES): Cc1c(C(=O)c2ccccc2)cc(-c2ccccc2)n1Cc1ccc(Cl)cc1
- pIC50 (Cannabinoid receptor 1 [1]): < 6.00
- pIC50 (Cannabinoid receptor 2): 6.30

Structure (SMILES): Cc1c(C(=O)NC2CC3CCC2C3)cc(-c2ccccc2)n1Cc1ccc(Cl)cc1 (configuration not stated)
- pIC50 (Cannabinoid receptor 1 [1]): < 6.00
- pIC50 (Cannabinoid receptor 2): 6.38

Structure (SMILES): Cc1c(C(=O)c2ccccc2)c(N)c(-c2ccccc2)n1Cc1ccc(Cl)cc1
- pIC50 (Cannabinoid receptor 1 [1]): 6.50
- pIC50 (Cannabinoid receptor 2): 7.39
- pEC50 (Cannabinoid receptor 1 [6]): 5.31
- Activity [7]: inactive
- Activity [8]: 14.3 pmol
- Activity (Mus musculus [9]): inactive
- Activity (Mus musculus [10]): inactive
- Activity (Mus musculus [11]): inactive
- concentration at 0.5 h [12]: 596 nM
- Cmax [13]: 42 nmol/g
- Activity (Mus musculus [14]): Active
- Activity (Mus musculus [15]): inactive
- Activity (Mus musculus [16]): inactive
- Activity (Mus musculus [17]): Active
- logP [18]: 6.39
- Activity [19]: 5.9 pmol

Structure (SMILES): Cc1c(C(=O)NC2C3CC4CC(C3)CC2C4)cc(-c2ccccc2)n1Cc1ccc(Cl)cc1 (configuration not stated)
- pIC50 (Cannabinoid receptor 1 [1]): 7.15
- pIC50 (Cannabinoid receptor 2): 7.96

Structure (SMILES): Cc1c(C(=O)NC2C3CC4CC(C3)CC2C4)c(Br)c(-c2ccccc2)n1Cc1ccc(Cl)cc1 (configuration not stated)
- pIC50 (Cannabinoid receptor 1 [1]): < 6.00
- pIC50 (Cannabinoid receptor 2): 6.91
